ChEMBL document CHEMBL1125578, “Synthesis of a series of nitrothiophenes with basic or electrophilic substituents and evaluation as radiosensitizers and as bioreductively activated cytotoxins” (J Med Chem, 1991)

Legend:
Mus musculus = experiment: The maximum tolerated dose described as the highest single intraperitoneal dose which did not produce severe or persistent clinical signs or death of the adult non-tumor bearing mice within 24 hours.; assay type: functional
In short: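 Adult non-tumor-bearing mice received escalating single ip doses of compound, dissolved fresh in 0.1 M phosphate-buffered saline, pH 7.4, at 0.02 mL/g body weight.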

V79 [1] = experiment: Reduction of optical density by 50% compared to controls when assay was performed under nitrogen in Hypoxic V79 Cells.; assay type: functional, Cricetulus griseus
In short: (§1)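 V79 cells were tested in an MTT assay, with incubations run under air or under nitrogen. Optical density was taken as proportional to the number of viable cells at the end of incubation. C50 is the concentration lowering optical density by 50% versus controls. The ratio is C50(AIR)/C50(N2).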

V79 [2] = experiment: Reduction of optical density by 50% compared to controls when assay was performed under air in […] V79 Cells.; assay type: functional, Cricetulus griseus; in short: as §1
[3] = The ratio of C50(AIR) to that of C50(N2).; assay type: functional; in short: as §1
[4] = tested on: V79 cells (Cricetulus griseus); experiment: In vitro concentration of gamma-radiation to give an enhancement ratio of 1.6 when compared to control V79.
V79 [5] = experiment: Compound was evaluated for its concentration to reduce the optical density by 50% compared to controls when assay was performed under air in […] V79 Cells; assay type: functional, Cricetulus griseus; in short: as §1
[6] = In vivo radiosensitization of KHT tumors in mice by administration at a dose of 0.34 mmol/kg intraperitoneally. The optimum time interval between injection and irradiation of tumor was 30 minutes.; assay type: ADME, organism-based; conditions: mouse, ip, 0.5 h
[7] = In vivo radiosensitization of KHT tumors in mice by administration at a dose of 0.38 mmol/kg intraperitoneally. The optimum time interval between injection and irradiation of tumor was 60 minutes.; assay type: ADME, organism-based; conditions: mouse, ip, 1 h
[8] = In vivo radiosensitization of KHT tumors in mice by administration at a dose of 0.17 mmol/kg intraperitoneally. The optimum time interval between injection and irradiation of tumor was 60 minutes.; assay type: ADME, organism-based; conditions: mouse, ip, 1 h

SMILES | MTD (Mus musculus) [mM/kg] | C50 (V79 [1]) [mM] | C50 (V79 [2]) [mM] | Ratio [3] | Activity [4] [mM] | C50 (V79 [5]) [mM] | Surviving fraction [6] | Surviving fraction [7] | Surviving fraction [8]
Cc1sc(C(=O)NCCN2CCCCC2)cc1[N+](=O)[O-].Cl | <0.34 | 0.8 | 1.8 | 2.3 | 0.07 | – | – | – | –
C=CCNC(=O)c1ccc([N+](=O)[O-])s1 | – | 0.11 | – | 2.5 | 0.08 | 0.3 | – | – | –
Br.O=[N+]([O-])c1nccn1CC(O)CNCCBr (stereo unspecified) | 1 | 0.09 | 2.3 | 26 | 0.1 | – | – | – | –
Cc1sc(C(=O)NCCN(C)C)cc1[N+](=O)[O-].Cl | 0.34 | – | – | – | 0.1 | – | 0.005 | – | –
COC(=O)[C@H](CCCCN)NC(=O)c1cc([N+](=O)[O-])c(C)s1.Cl | 0.34 | 0.35 | 0.35 | 1 | 0.05 | – | – | – | –
COCC(O)Cn1ccnc1[N+](=O)[O-] (stereo unspecified) [MISONIDAZOLE] | 4 | 4 | 45 | – | 0.6 | – | – | – | –
O=[N+]([O-])c1nccn1CC(O)CN1CC1 (stereo unspecified) | 0.38 | 0.0045 | 0.3 | 67 | 0.1 | – | – | 0.00083 | –
Cc1cc(CC2CO2)sc1[N+](=O)[O-] (stereo unspecified) | – | 0.045 | 0.065 | 1.3 | 0.06 | – | – | – | –
O=C(NCC1CO1)c1ccc([N+](=O)[O-])s1 (stereo unspecified) | – | 0.15 | 0.15 | 1 | 0.05 | – | – | – | –
Cc1sc(C(=O)NCCN2CCOCC2)cc1[N+](=O)[O-].Cl | 0.34 | 2.5 | 2.5 | 1 | 1 | – | – | – | –
Cc1sc(C(=O)NCCCN2CCCC2)cc1[N+](=O)[O-].Cl | 0.24 | – | – | – | 0.03 | – | – | – | –
O=C(/C=C/c1ccc([N+](=O)[O-])s1)NCC1CO1 (stereo unspecified) | – | 0.08 | 0.08 | 1 | 0.05 | – | – | – | –
Cc1sc(C(=O)NCC2CO2)cc1[N+](=O)[O-] (stereo unspecified) | – | 0.4 | 0.35 | 0.9 | 0.2 | – | – | – | –
Cl.O=C(NCCN1CCCCC1)c1ccc([N+](=O)[O-])o1 | 0.17 | 0.016 | 0.05 | 3 | 0.01 | – | – | – | 0.0022
